Measurements taken from ChEMBL document CHEMBL4251706, “Elimination of HIV-1 Latently Infected Cells by Gnidimacrin and a Selective HDAC Inhibitor” (ACS Med Chem Lett, 2018).
Active and inactive are the calls of the source. No cut-off for these calls is given here.

What was measured:
[1] = Cytotoxicity against human J-Lat (A2) cells assessed as effect on cell viability at 0.3 uM after 72 hrs by flow cytometric analysis; type: cell-based
Method in brief: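 J-Lat (A2) cells, 1x10^6 cells/well, incubated with the test agent at 37 °C for 72 h. GFP-expressing cells and percent viable cells measured by flow cytometry. Two independent experiments.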

[2] = test system: Human immunodeficiency virus 1; test: Reactivation of latent HIV1 infected in human U1 cells assessed as increase in p24 production after 48 hrs by ELISA; type: functional, organism-based
[3] = test system: PBMC; test: Induction of IFNgamma1 production in human PBMC at 3 uM after 2 days by ELISA; type: cell-based; conditions: 48 h
[4] = test system: Human immunodeficiency virus 1; test: Reactivation of latent HIV1 infected in human U1 cells assessed as increase in p24 production after 48 hrs by ELISA relative to vorinostat; type: functional
Method in brief: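 U1 cells at 2x10^5 cells/ml incubated with a range of concentrations at 37 °C for 48 h. Supernatant p24 measured by HIV p24 ELISA. EC50 ± SD derived from 3 independent experiments.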

[5] = Cytotoxicity against human Jurkat cells assessed as reduction in cell viability after 72 hrs by CellTiter-Glo luminescent cell viability assay; type: cell-based
[6] = Cytotoxicity against human U937 cells assessed as reduction in cell viability after 48 hrs by CellTiter-Glo luminescent cell viability assay; type: cell-based, U-937
Method in brief: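 U937 cells (HIV-1-negative parental line of U1) at 2x10^5 cells/ml exposed to a range of concentrations for 48 h at 37 °C. Viability read by CellTiter-Glo luminescence. CC50 ± SD derived from 3 independent experiments.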

[7] = Selectivity index, ratio of CC50 for human U937 cells to EC50 for reactivation of latent HIV1 infected in human U1 cells
[8] = biological target: Histone deacetylase 3/Nuclear receptor corepressor 2 (HDAC3/NCoR2) (Homo sapiens) (UniProt O15379+Q9Y618); test: Inhibition of full length human C-terminal His-tagged HDAC3/N-terminal GST-tagged NCOR2 (395 to 489 residues) expressed in baculovirus infected Sf9 insect cells using substrate measured after 60 mins by colorimetric method
[9] = Human immunodeficiency virus 1, U1, 48 h, read-out: EC50

EC50 [2, 9]	inhibition [8]	EC50 ([2]; u1)	SMILES	Activity [1]	Activity [3]	fold change (FC) [4]	CC50 at 72 h [5]	CC50 at 48 h [6]	selectivity ratio [7]	selectivity ratio ([7]; U937 cells (CC50) and latent HIV-1 infected U1 cells (EC50))
0.93 µM	–	–	CC(=O)Nc1ccc(C(=O)Nc2cc(-c3cccs3)ccc2N)cc1	Non-Toxic	Non-Toxic	1.4	12.6 µM	14 µM	–	–
0.6 µM	Active	–	Nc1ccccc1NC(=O)c1ccc(-c2cn(CCc3ccsc3)nn2)cc1	–	–	0.12	–	0.83 µM	1.4	–
–	Active	Not Active	Nc1cc(F)ccc1NC(=O)/C=C/c1cnn(C/C=C/c2ccccc2)c1	–	–	0	–	–	–	–
1.4 µM	–	–	Nc1ccc(F)cc1NC(=O)c1ccc(CNC(=O)/C=C/c2cccnc2)cc1	–	–	1.5	–	5 µM	–	3.6
